Active and inactive are the calls of the source.
What was measured:
Assay type in all cases: functional, organism-based
Mus musculus [1] = experiment: Immuno-adjuvant activity in BALB/c mouse assessed as increase in anti-OVA Ig2a antibody in serum at 50 ug, sc administered on day 0, 14 and 28 and measured at 4 weeks in presence of chicken egg ovalbumin by ELISA; details: dose 50.0 µg, time 6.0 weeks, in the assay text read “measured at 6 weeks” for “measured at 4 weeks”
Method in brief: (§1)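 Female BALB/c mice (8–10 wk, six per group) immunized s.c. with OVA 20 μg ± adjuvant on days 0, 14, 28. Tail-vein serum taken before each dose and 2 wk after the last. ELISA on OVA-coated (0.1 μg/mL) plates in borate saline pH 8.2. Twofold serum dilutions in duplicate, overnight at 4 °C. HRP anti-mouse IgG/subclass applied 4 h, OPD substrate, read at 490 nm. Concentrations from reference-serum standard curves (4-parameter fit).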

Mus musculus [2] = experiment: Immuno-adjuvant activity in BALB/c mouse Splenocyte assessed as increase in CD4+ surface expression of PD-1 at 50 ug, sc administered on day 0, 14 and 28 and measured at week 6 post immunization by flow cytometry analysis; details: dose 50.0 µg, time 6.0 weeks
Method in brief: (§2)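 Female BALB/c mice (8–10 wk, six per group) given OVA 20 μg s.c. with adjuvant on days 0, 14, 28; spleens taken at week 6. Splenocytes stained with viability dye, Fc-blocked, surface-stained 30 min. For intracellular cytokines, cells stimulated 5 h with leukocyte activation cocktail plus GolgiPlug, then fixed/permeabilized. IL-21 detected with IL-21R Fc chimera. All steps at 4 °C. Read as MFI, mean ± SEM.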

Mus musculus [3] = experiment: Immuno-adjuvant activity in BALB/c mouse assessed as increase in CD19+ B cells in spleen at 50 ug, sc administered on day 0, 14 and 28 and measured at week 6 post immunization by flow cytometry analysis; details: dose 50.0 µg, time 6.0 weeks
Method in brief: (§3)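 Female BALB/c mice (8–10 wk, six per group), OVA 20 μg s.c. plus adjuvant on days 0, 14, 28; spleens collected week 6. Single-cell splenocyte suspensions stained and analysed by flow cytometry. TFH gated PD-1+Bcl6+Foxp3−CD4+CD3+, TFR PD-1+Bcl6+Foxp3+CD4+CD3+, dark zone GC B cells CXCR4hiCD86loFas+GL-7+CD19+. Steps at 4 °C. Mean ± SEM; unpaired t tests.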

Mus musculus [4] = experiment: Immuno-adjuvant activity in BALB/c mouse assessed as increase in ratio of TFH to TFR cells at 50 ug, sc administered on day 0, 14 and 28 and measured at week 6 post immunization by flow cytometry analysis; details: dose 50.0 µg, time 6.0 weeks; method in brief: as §3
Mus musculus [5] = experiment: Immuno-adjuvant activity in BALB/c mouse assessed as increase in intracellular level of INFgamma in spleen CD8+ cells at 50 ug, sc administered on day 0, 14 and 28 and measured at week 6 post immunization by flow cytometry analysis; details: dose 50.0 µg, time 6.0 weeks; method in brief: as §2
Mus musculus [6] = experiment: Immuno-adjuvant activity in BALB/c mouse assessed as increase in intracellular level of INFgamma in spleen CD4+ cells at 50 ug, sc administered on day 0, 14 and 28 and measured at week 6 post immunization by flow cytometry analysis; details: dose 50.0 µg, time 6.0 weeks; method in brief: as §2
Mus musculus [7] = experiment: Immuno-adjuvant activity in BALB/c mouse assessed as increase in anti-OVA IgG antibody in serum at 50 ug, sc administered on day 0, 14 and 28 and measured at 4 and 6 weeks in presence of chicken egg ovalbumin by ELISA; details: dose 50.0 µg, time 4-6 weeks; method in brief: as §1
Mus musculus [8] = experiment: Immuno-adjuvant activity in BALB/c mouse assessed as increase in anti-OVA IgG2a antibody in serum at 50 ug, sc administered on day 0, 14 and 28 and measured at 2 weeks in presence of chicken egg ovalbumin by ELISA; details: dose 50.0 µg, time 6.0 weeks, in the assay text read “measured at 6 weeks” for “measured at 2 weeks”; method in brief: as §1

Measured: Activity

COc1cc(COC(=O)CCCCCCCCCCNC(=O)[C@H]2O[C@@H](O[C@H]3CC[C@]4(C)[C@H]5CC=C6[C@@H]7CC(C)(C)CC[C@]7(C(=O)O[C@@H]7O[C@H](C)[C@H](O)[C@H](O)[C@H]7O[C@@H]7O[C@@H](C)[C@H](O[C@@H]8OC[C@@H](O)[C@H](O)[C@H]8O)[C@@H](O[C@@H]8O[C@H](CO)[C@@H](O)[C@H](O[C@@H]9OC[C@@H](O)[C@H](O)[C@H]9O)[C@H]8O)[C@H]7O)[C@H](O)C[C@@]6(C)[C@]5(C)CC[C@H]4[C@]3(C)C=O)[C@H](O[C@@H]3O[C@H](CO)[C@H](O)[C@H](O)[C@H]3O)[C@@H](O[C@@H]3O[C@@H](C)[C@H](O)[C@@H](O)[C@H]3O)[C@@H]2O)cc(OC)c1
active: Mus musculus [1]

C[C@@H]1O[C@@H](O[C@H]2[C@H](O)[C@@H](C(=O)NCCCCCCCCCCC(=O)OCc3ccc(F)cc3)O[C@@H](O[C@H]3CC[C@]4(C)[C@H]5CC=C6[C@@H]7CC(C)(C)CC[C@]7(C(=O)O[C@@H]7O[C@H](C)[C@H](O)[C@H](O)[C@H]7O[C@@H]7O[C@@H](C)[C@H](O[C@@H]8OC[C@@H](O)[C@H](O)[C@H]8O)[C@@H](O[C@@H]8O[C@H](CO)[C@@H](O)[C@H](O[C@@H]9OC[C@@H](O)[C@H](O)[C@H]9O)[C@H]8O)[C@H]7O)[C@H](O)C[C@@]6(C)[C@]5(C)CC[C@H]4[C@]3(C)C=O)[C@@H]2O[C@@H]2O[C@H](CO)[C@H](O)[C@H](O)[C@H]2O)[C@H](O)[C@H](O)[C@H]1O
active: Mus musculus [1] | Mus musculus [2] | Mus musculus [3] | Mus musculus [4] | Mus musculus [5]

C[C@@H]1O[C@@H](O[C@H]2[C@H](O)[C@@H](C(=O)NCCCCCCCCCCC(=O)OCc3cccc([N+](=O)[O-])c3)O[C@@H](O[C@H]3CC[C@]4(C)[C@H]5CC=C6[C@@H]7CC(C)(C)CC[C@]7(C(=O)O[C@@H]7O[C@H](C)[C@H](O)[C@H](O)[C@H]7O[C@@H]7O[C@@H](C)[C@H](O[C@@H]8OC[C@@H](O)[C@H](O)[C@H]8O)[C@@H](O[C@@H]8O[C@H](CO)[C@@H](O)[C@H](O[C@@H]9OC[C@@H](O)[C@H](O)[C@H]9O)[C@H]8O)[C@H]7O)[C@H](O)C[C@@]6(C)[C@]5(C)CC[C@H]4[C@]3(C)C=O)[C@@H]2O[C@@H]2O[C@H](CO)[C@H](O)[C@H](O)[C@H]2O)[C@H](O)[C@H](O)[C@H]1O
not listed: Mus musculus [7] | Mus musculus [8]
active: all other assays above

C[C@@H]1O[C@@H](O[C@H]2[C@H](O)[C@@H](C(=O)NCCCCCCCCCCCOC(=O)c3ccccc3)O[C@@H](O[C@H]3CC[C@]4(C)[C@H]5CC=C6[C@@H]7CC(C)(C)CC[C@]7(C(=O)O[C@@H]7O[C@H](C)[C@H](O)[C@H](O)[C@H]7O[C@@H]7O[C@@H](C)[C@H](O[C@@H]8OC[C@@H](O)[C@H](O)[C@H]8O)[C@@H](O[C@@H]8O[C@H](CO)[C@@H](O)[C@H](O[C@@H]9OC[C@@H](O)[C@H](O)[C@H]9O)[C@H]8O)[C@H]7O)[C@H](O)C[C@@]6(C)[C@]5(C)CC[C@H]4[C@]3(C)C=O)[C@@H]2O[C@@H]2O[C@H](CO)[C@H](O)[C@H](O)[C@H]2O)[C@H](O)[C@H](O)[C@H]1O
active: Mus musculus [7] | Mus musculus [8]

COc1cccc(COC(=O)CCCCCCCCCCNC(=O)[C@H]2O[C@@H](O[C@H]3CC[C@]4(C)[C@H]5CC=C6[C@@H]7CC(C)(C)CC[C@]7(C(=O)O[C@@H]7O[C@H](C)[C@H](O)[C@H](O)[C@H]7O[C@@H]7O[C@@H](C)[C@H](O[C@@H]8OC[C@@H](O)[C@H](O)[C@H]8O)[C@@H](O[C@@H]8O[C@H](CO)[C@@H](O)[C@H](O[C@@H]9OC[C@@H](O)[C@H](O)[C@H]9O)[C@H]8O)[C@H]7O)[C@H](O)C[C@@]6(C)[C@]5(C)CC[C@H]4[C@]3(C)C=O)[C@H](O[C@@H]3O[C@H](CO)[C@H](O)[C@H](O)[C@H]3O)[C@@H](O[C@@H]3O[C@@H](C)[C@H](O)[C@@H](O)[C@H]3O)[C@@H]2O)c1
active: Mus musculus [1] | Mus musculus [2] | Mus musculus [3] | Mus musculus [6] | Mus musculus [5]

C[C@@H]1O[C@@H](O[C@H]2[C@H](O)[C@@H](C(=O)NCCCCCCCCCCNC(=O)c3ccccc3)O[C@@H](O[C@H]3CC[C@]4(C)[C@H]5CC=C6[C@@H]7CC(C)(C)CC[C@]7(C(=O)O[C@@H]7O[C@H](C)[C@H](O)[C@H](O)[C@H]7O[C@@H]7O[C@@H](C)[C@H](O[C@@H]8OC[C@@H](O)[C@H](O)[C@H]8O)[C@@H](O[C@@H]8O[C@H](CO)[C@@H](O)[C@H](O[C@@H]9OC[C@@H](O)[C@H](O)[C@H]9O)[C@H]8O)[C@H]7O)[C@H](O)C[C@@]6(C)[C@]5(C)CC[C@H]4[C@]3(C)C=O)[C@@H]2O[C@@H]2O[C@H](CO)[C@H](O)[C@H](O)[C@H]2O)[C@H](O)[C@H](O)[C@H]1O
active: Mus musculus [8]

C[C@@H]1O[C@@H](O[C@H]2[C@H](O)[C@@H](C(=O)NCCCCCCCCCCCOCc3ccccc3)O[C@@H](O[C@H]3CC[C@]4(C)[C@H]5CC=C6[C@@H]7CC(C)(C)CC[C@]7(C(=O)O[C@@H]7O[C@H](C)[C@H](O)[C@H](O)[C@H]7O[C@@H]7O[C@@H](C)[C@H](O[C@@H]8OC[C@@H](O)[C@H](O)[C@H]8O)[C@@H](O[C@@H]8O[C@H](CO)[C@@H](O)[C@H](O[C@@H]9OC[C@@H](O)[C@H](O)[C@H]9O)[C@H]8O)[C@H]7O)[C@H](O)C[C@@]6(C)[C@]5(C)CC[C@H]4[C@]3(C)C=O)[C@@H]2O[C@@H]2O[C@H](CO)[C@H](O)[C@H](O)[C@H]2O)[C@H](O)[C@H](O)[C@H]1O
active: Mus musculus [7] | Mus musculus [8]

C[C@@H]1O[C@@H](O[C@H]2[C@H](O)[C@@H](C(=O)NCCCCCCCCCCC(=O)OCc3cccc(Oc4ccccc4)c3)O[C@@H](O[C@H]3CC[C@]4(C)[C@H]5CC=C6[C@@H]7CC(C)(C)CC[C@]7(C(=O)O[C@@H]7O[C@H](C)[C@H](O)[C@H](O)[C@H]7O[C@@H]7O[C@@H](C)[C@H](O[C@@H]8OC[C@@H](O)[C@H](O)[C@H]8O)[C@@H](O[C@@H]8O[C@H](CO)[C@@H](O)[C@H](O[C@@H]9OC[C@@H](O)[C@H](O)[C@H]9O)[C@H]8O)[C@H]7O)[C@H](O)C[C@@]6(C)[C@]5(C)CC[C@H]4[C@]3(C)C=O)[C@@H]2O[C@@H]2O[C@H](CO)[C@H](O)[C@H](O)[C@H]2O)[C@H](O)[C@H](O)[C@H]1O
active: Mus musculus [1] | Mus musculus [2]
